Measurements published in ChEMBL document CHEMBL3576863, “Structural requirements for bisphosphonate binding on hydroxyapatite: NMR study of bisphosphonate partial esters” (ACS Med Chem Lett, 2015).
Active and inactive are the calls of the source. The calls are words filed in the database; no cut-off is given here.

System: Hydroxyapatite
Assay: Binding affinity to hydroxyapatite at 3.2 to 3.7 mM after 1 hr by NMR analysis relative to control
Details: not given
Procedure, shortened: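 Synthetic hydroxyapatite used as a bone model. Each bisphosphonate solution was mixed with HAP for 1 h. Percent HAP-bound was calculated from the solution concentration difference before and after incubation. Statistical comparison by t test.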

| Compound | Activity [%] |
| --- | --- |
| NCCCC(O)(P(=O)(O)O)P(=O)(O)O | 70 |
| O=P(O)(O)CP(=O)(O)O | 70 |
| O=P(O)(O)C(Cl)(Cl)P(=O)(O)O [CLODRONIC ACID] | 41.9 |
| CC(O)(P(=O)(O)O)P(=O)(O)O [ETIDRONIC ACID] | 70 |

System: not listed separately
Assay: Half life in human plasma at 2.5 to 4 mg/kg, iv
Type: ADME, organism-based
Details: not given

| Compound | half-life [h] |
| --- | --- |
| O=P(O)(O)C(Cl)(Cl)P(=O)(O)O [CLODRONIC ACID] | 1 |

System: Hydroxyapatite
Assay: Binding affinity to hydroxyapatite at 3.6 to 10.7 mM after 1 hr by NMR analysis relative to control
Details: not given
Procedure, shortened: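 Hydroxyapatite (HAP) used as a synthetic bone surrogate. BP solution mixed with HAP for 1 h. Bound fraction expressed as percent of BP bound to HAP, calculated from the concentration difference of the BP solution before and after HAP incubation. Statistics by t test.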

| Compound | Activity |
| --- | --- |
| COP(=O)(O)CP(=O)(O)OC | inactive |
| CC(=O)NCCCC(OC(C)=O)(P(=O)(O)O)P(=O)(O)O | 47.7% |
| CC(C)OP(=O)(O)C(Cl)(Cl)P(=O)(O)O | inactive |
| COP(=O)(O)CP(=O)(O)O | 18.6% |
| COP(=O)(O)C(O)(CCCN)P(=O)(O)O (stereo unspecified) | 31% |
| CC(C)OP(=O)(OC(C)C)C(C)(O)P(=O)(O)O (stereo unspecified) | 11.4% |
| COP(=O)(O)C(C)(O)P(=O)(OC)OC (stereo unspecified) | inactive |
| CC(O)(P(=O)(O)O)P(=O)(O)Oc1ccccc1 (stereo unspecified) | 48% |
| COP(=O)(O)C(C)(O)P(=O)(O)O (stereo unspecified) | 55.6% |
| COP(=O)(OC)C(C)(O)P(=O)(O)O (stereo unspecified) | 12.6% |
| COP(=O)(OC)C(O)(CCCN)P(=O)(O)O (stereo unspecified) | 21.7% |
| COP(=O)(O)C(Cl)(Cl)P(=O)(O)O | inactive |
| COP(=O)(O)C(C)(O)P(=O)(O)OC (stereo unspecified) | 3.8% |
| COP(=O)(O)CP(=O)(OC)OC | inactive |

System: Homo sapiens
Assay: Half life in human plasma at 1 mg/kg, iv
Type: ADME, organism-based
Details: in vivo

| Compound | t1/2 [h] |
| --- | --- |
| NCCC(O)(P(=O)(O)O)P(=O)(O)O [PAMIDRONIC ACID] | 1 |

System: not listed separately
Assay: Half life in human plasma at 0.015 mg/kg, iv
Type: ADME, organism-based
Details: not given

| Compound | half-life [h] |
| --- | --- |
| CC(O)(P(=O)(O)O)P(=O)(O)O [ETIDRONIC ACID] | 1 |
